Shown are actives, neighbours in structure and some others; about 2.1% of the full set was active somewhere.
SF1 activator = activators of human nuclear receptor SF-1. Q13285. CHO-K1 Gal4-SF-1 LBD luciferase reporter; % increase over DMSO SF-1-specific signal. activation, % at 10 µM. 65,000 compounds, 1.9% hits. AID 522;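 active means activation above the mean activation of all tested compounds plus 3 SD, cut at about 50% in these data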
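Test system: CHO-K1 cells co-transfected with Gal4 DBD–human SF-1 LBD, 5xGal4 luciferase reporter. Quantity: 4,000 cells per well. Compound: 10 µM only. Incubation: compound added 1 h post-seeding, 20 h exposure at 37 °C, 5% CO2. Detection: SteadyLite luciferase luminescence. Replication: one test per compound.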
RORA act = RORA (human) activation; CHO-K1 Gal4-RORA LBD luciferase reporter, luminescence; percent increase over mock-subtracted basal signal; activation, % at 10 µM; 65,000 compounds, 1.5% hits; AID 560;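 active means activation above the mean of all tested compounds plus 3 SD, cut at about 49% in these data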
Target sequence (P35398 whole entry, looked up, the tested form may be a part): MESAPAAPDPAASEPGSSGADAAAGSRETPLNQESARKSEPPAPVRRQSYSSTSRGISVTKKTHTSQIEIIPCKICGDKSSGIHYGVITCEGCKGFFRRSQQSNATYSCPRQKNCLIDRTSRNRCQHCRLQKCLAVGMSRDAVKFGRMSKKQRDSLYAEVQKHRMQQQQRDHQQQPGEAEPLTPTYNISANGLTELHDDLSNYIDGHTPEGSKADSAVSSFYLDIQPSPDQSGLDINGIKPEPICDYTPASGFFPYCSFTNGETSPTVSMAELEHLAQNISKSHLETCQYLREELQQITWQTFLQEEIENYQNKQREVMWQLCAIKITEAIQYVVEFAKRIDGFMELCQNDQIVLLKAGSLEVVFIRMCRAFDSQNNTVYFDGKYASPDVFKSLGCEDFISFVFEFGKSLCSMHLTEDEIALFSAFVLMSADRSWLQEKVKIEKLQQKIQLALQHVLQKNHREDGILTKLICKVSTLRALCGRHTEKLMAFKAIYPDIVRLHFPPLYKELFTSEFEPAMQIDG
MMP13 inh = blocks human MMP13 activity; MMP-13 fTHP FRET cleavage, Mca fluorescence; inhibition, % at 4 µM; 65,000 compounds, 0.07% hits; AID 570;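 active means inhibition above the mean of compound-free control plate wells plus 3 SD, cut at about 14% in these data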
MT1-MMP txn act = MT1-MMP promoter transcription activation. HT1080 MT1-MMP promoter luciferase reporter, luminescence, overnight; active compounds read high. activation factor at 10 µM. 86,000 compounds, 0.16% hits;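 active means activation factor of at least 2 for MT1-MMP transcription at 10 µM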
TNAP act DEA = human TNAP activation, intermediate phosphate acceptor. P05186. purified TNAP, CDP-star luminescence, 100 mM DEA, 30 min; active compounds read high; scale: 0 levamisole-inhibited, 1 vehicle-only enzyme. activation factor at 20 µM. 64,000 tested, under 10 active. AID 813;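 active means activation factor of at least 2 at 20 µM, relative to controls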
Numbers stand for hits; . = inactive; / = no result shown.

SMILES	SF1 activator	RORA act	MMP13 inh	MT1-MMP txn act	TNAP act DEA
Cc1ccc(N2C(=O)c3ccc(N)cc3C2=O)cc1	.	55	.	.	.
CC(C)(CC(=O)O)Cc1nc(-c2ccc(Cl)cc2)no1	62.8	.	.	.	.
COc1ccc(C(=O)NCCn2ccc3ccccc32)cc1	58.2	56.9	.	.	.
O=C(Nc1ccc2c(c1)OCCO2)c1cnc2n(c1=O)CCS2	91	88	.	.	.
N=C1C(c2nc3ccccc3s2)=C(O)CN1Cc1ccco1	51.5	.	.	.	.
COc1nc(-c2ccccc2)ccc1-c1noc(-c2ccco2)n1	55	.	.	.	.
CCOc1ccc(N2C(=O)c3ccccc3C2=O)cc1	/	/	/	.	/
Cc1ccc(-c2cc(C(=O)NCc3cccs3)no2)cc1	60.3	58.6	.	.	.
COc1c(C)cccc1C(=O)Nc1ccc(N2CCOCC2)c(Cl)c1	/	/	/	2.2	/
COC(=O)c1cccc(C23CC4(C2)[C@H](CN(CC2CCCCC2)[C@@H]4c2ccccc2)C3c2ccc(Cl)nc2)c1 (some centres not stated)	/	/	/	.	/
O=C(CSc1nnc(-c2cccs2)n1-c1cccc(Cl)c1)c1cccc2c1OCCO2	/	/	/	.	/
Cc1ccccc1C(=O)Nc1nc2n(n1)C(c1ccccc1)CC(=O)N2 (configuration not stated)	/	/	/	.	/
O=C(c1cc(-c2cccs2)on1)N1CCc2ccccc2C1	.	.	.	.	.
COc1ccccc1-c1cc(C(=O)NC(C)C)no1	68.8	.	.	.	.
N#Cc1ccc(CSc2nnc(Nc3ccccc3)s2)cc1	.	.	.	.	.
Cc1nn(-c2nc3ccccc3s2)c(N)c1-c1ccccc1	60.0	.	.	.	.
COC(=O)c1ccc(C(NC(=O)OCc2ccccc2)/C(F)=C/[C@@H](C)C(=O)NCc2nn(-c3ccccc3)nc2C)cc1 (some centres not stated)	/	/	/	.	/
COC(=O)C1C(=O)c2c([nH]c(C(=O)OCC3CCCO3)c2C)CC1C (configuration not stated)	.	.	.	.	.
O=C(NC(=Nc1ccccc1)N1CCOCC1)Nc1ccccc1	.	.	15.8	.	.
Clc1ccc(OCCn2cnc3ccccc32)cc1	.	.	.	.	.
COc1ccc(-c2nc(C3CCCCC3)no2)cc1OC	57	.	.	/	.
CCC1=C(OC(=O)N(CC)CC)N2C(=O)OC(=NCCOC)[C@]2(C)[C@H]2C1=CC[C@H]1C(=O)N(C)C(=O)[C@H]12	/	/	/	.	/
CCOc1cc(-c2nc(-c3ccccc3OC)no2)cc(OCC)c1OCC	.	.	.	.	.
O=C(O)CCCCCCCCCC(=O)c1cccs1	/	/	/	.	/
O=C(/C=C/Nc1ccc(F)c(Cl)c1)c1ccco1	55	62	.	.	.
SMILES	SF1 activator	RORA act	MMP13 inh	MT1-MMP txn act	TNAP act DEA
Cc1cccc(NC(=O)c2cnc3n(c2=O)CCS3)c1	.	76	.	.	/
CC(C)COc1ccc(-c2nnc(-c3ccncc3)o2)cc1	84.9	.	.	.	.
Cc1ccc(N2C(=O)c3ccc(N)cc3C2=O)cc1C	64	107	.	.	.
COC(=O)/C=c1/sc2nc3ccccc3n2c1=O	.	.	.	.	.
CN1CCN(Cc2ccc(OCc3ccccc3)cc2)CC1	.	.	.	.	.
CCN(CC)CCNC(=O)C1c2ccccc2C(=O)N(CCOC)C1c1ccc(F)cc1 (configuration not stated)	/	/	/	.	/
CCOc1ccc(-c2nc(-c3ccccc3)no2)cc1OCC	84	49	.	.	.
COc1cccc(-c2csc(NC(=O)C3CC3)n2)c1	60.1	74.4	.	.	.
Nc1c(C(=O)NCc2ccco2)sc2nc3c(cc12)C(=O)CCC3	.	.	.	.	.
O=C(Nc1ccc(Cl)cn1)c1ccccc1F	/	/	/	.	/
CC(=O)Nc1ccc(-c2csc(NCc3ccco3)n2)cc1	/	/	/	.	/
COCCNC(=O)c1cc(-c2ccccc2OC)on1	70.7	51.6	.	.	.
COC(=O)c1ccc(C(NC(=O)OCc2ccccc2)/C(F)=C/[C@@H](C)C(=O)NCCO)cc1 (some centres not stated)	/	/	/	.	/
O=c1c2ccccc2nc2sc3ccccc3n12	56.8	60.4	.	.	/
COc1c(O)c(O)cc2c1oc1c3cc(C)ccc3oc(=O)c21	/	/	/	.	/
COC(=O)N1C2(C=CC1(C)C(=O)NCc1ccccn1)CCCCC2 (configuration not stated)	/	/	/	.	/
CCOc1ccc(-n2nc3c(-n4ncc(C#N)c4N)nnc(C)c3c2C)cc1	/	/	/	.	/
CCn1c(CCC(=O)Nc2nc3c(s2)CCCC3)nc2cc(S(=O)(=O)N(C)C)ccc21	.	.	.	.	.
O=C(NCCn1ccc2ccccc21)c1ccc2c(c1)OCO2	71.8	76.0	.	.	.
O=C(Nc1nc(-c2cccs2)cs1)c1ccc(Cl)s1	.	68.5	.	.	.
N#Cc1nc(COc2cccc(Cl)c2)oc1NCc1ccco1	.	65.7	.	/	.
CC1CN(Cc2nc3c(c(=O)n(C)c(=O)n3C)n2Cc2ccc(Cl)cc2)CC(C)O1 (configuration not stated)	.	.	.	.	.
CCc1nnc2c3cnn(-c4ccccc4)c3ncn12	.	83	.	.	.
Cc1ccc(-c2nc(C#N)c(NCc3ccco3)o2)cc1	.	88.7	.	.	.
CCCC1C2C(=O)N(c3ccccc3OCC)C(=O)C2ON1c1ccccc1 (configuration not stated)	/	/	/	.	/
SMILES	SF1 activator	RORA act	MMP13 inh	MT1-MMP txn act	TNAP act DEA
Cc1nn(-c2nc3ccccc3s2)c(N)c1-c1ccc(Cl)cc1	.	.	.	.	/
CCCc1cc(C(=O)Nc2ccccc2SC)no1	56.5	.	.	.	.
O=C(Nc1ccc2c(c1)OCO2)c1cnc2n(c1=O)CCS2	62	.	.	.	.
COC(=O)c1sccc1NC(=O)CSc1nnnn1-c1ccccc1C	/	/	/	.	/
CCCCc1c(C)c2ccc(OCC(C)=O)cc2oc1=O	74.5	.	.	.	.
O=c1n(S(=O)(=O)c2cccc3cccnc23)c2ccccc2n1S(=O)(=O)c1cccc2cccnc12	/	/	/	.	/
COCC1C2CC[C@H]3C(OCc4ccc(F)cc4C(F)(F)F)OC[C@]4(C)[C@H]3C2=C(CN4C(=O)OC(C)(C)C)[C@H](C)C1COC (some centres not stated)	/	/	/	.	/

From PubChem BioAssay
